Source: PubChem (several laboratories)
Only some compounds are listed: those with a hit (about 8.9% of all), similar ones and a draw of the others.
L major viab – Leishmania major promastigote growth inhibition, primary screen; AID 1063, 2008; 200,000 compounds, 9% hits; inhibition, % at 10 µM; Leishmania major promastigotes, resazurin fluorescence viability; in the data active = inhibition above about 50%;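 note: promastigotes grown with compound for 44 hours at 28 °C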
MT stabilize HCS – microtubule stabilizers in HeLa cells, primary screen, imaging, high-content imaging | HeLa tubulin immunostaining HCS, 24 h; share of cells brighter than vehicle mean+2SD | % tubulin-high responders, % at 10 µM | 200,000 compounds, 0.83% hits | AID 2205, 2009;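 active = plate Z-score above 3 for both tubulin-high and condensed-nucleus cell shares, with cell loss under 80%, at 10 µM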;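 note: anti alpha tubulin signal scored within the nucleus-defined area of each cell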
HSV augment – enhancers of HSV replication in host cells, fold increase, host cell viability | HSV replication augmentation in cells | maximum fold increase | 220,000 compounds, 0.005% hits; in the data active = maximum fold increase above about 1.5; tested in PC3 cells
b-catenin transl – modulators of beta-catenin nuclear translocation, primary screen, imaging, HeLa cells, immunofluorescence, high-content | nuclear translocation activity, % at 5 µM | 190,000 compounds, 0.3% hits;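 active = nuclear translocation activity above 50% at 5 µM, with a well cell count of 50 or more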;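 note: per-cell ratio of nuclear to cytoplasmic median beta-catenin stain intensity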
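System: HeLa cells, endogenous beta-catenin; compound dosing: 5 µM primary single dose, 0.1% DMSO, 0.02–20 µM confirmation series; incubation: 24 h compound exposure at 37°C, 5% CO2; signal: beta-catenin immunofluorescence imaging with DAPI; evaluation: % activation, nuclear-to-cytoplasmic median beta-catenin signal ratio per cell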
Dynein cargo inh – inhibitors of GR-EGFP nuclear translocation, primary screen, dynein cargo transport inhibitor project, imaging, high-content, 3617.4 mouse cells; test concentration mostly 20 µM; stimulated with dexamethasone, 1 µM; active compounds read low; z-score, hits read low; 220,000 compounds, 0.47% hits;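 active = plate z-score of nuclear minus cytoplasmic receptor signal below a set negative limit, without overly bright fluorescence or cell loss, cut at about -3.5 in these data, passing the limit was not always enough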;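 note: z-score of nuclear minus cytoplasmic ring GR-EGFP intensity difference per well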
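medium = tetracycline-free induction medium containing charcoal-stripped FBS | probe or stimulus = dexamethasone, 1.0 µM final | timing = 48 h induction, then 1 h compound, then 30 min agonist, 37 °C | detection = automated 10x imaging of fixed Hoechst-stained cells | read-out basis = nuclear versus cytoplasmic GR-EGFP signal, averaged per well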
Numbers stand for hits; . = inactive; ? = inconclusive; / = not tested or not shown.

SMILES | L major viab | MT stabilize HCS | HSV augment | b-catenin transl | Dynein cargo inh
Cc1nc2ccccc2c(=O)n1/N=C/c1cn(-c2ccccc2)nc1-c1cccs1 | 56 | . | . | . | .
Cc1nn(C)c(Cl)c1CN1CCC(CO)(CCOc2ccccc2)CC1 | 72.3 | . | . | . | .
CN(C)CCCN(Cc1cc2cc3c(cc2[nH]c1=O)OCO3)C(=S)Nc1cccc(Cl)c1 | 92.8 | / | . | . | .
Cc1ccccc1OCC(=O)Nc1ccc2c(c1)OCCO2 | / | / | . | . | .
CC(C)(C)c1ccc(C(=O)CC(=O)c2cc(Cl)ccc2O)cc1 | 99 | . | . | . | .
COc1ccccc1-c1cc(C(=O)N2CCc3ccccc3C2)c2ccccc2n1 | 100 | . | / | . | .
COc1ccccc1C(=O)Nc1ccc(C(=O)c2ccccc2)cc1 | . | . | . | . | .
COc1cccc(OC)c1OCCCCN1CCC(Cc2ccccc2)CC1 | 89.2 | . | . | . | .
Cc1cccc(CN2C(=O)c3ccccc3Sc3ccc(C(=O)NCCN4CCOCC4)cc32)c1 | 100 | . | . | . | .
O=C(Nc1cc(Sc2nc3ccccc3s2)cc([N+](=O)[O-])c1)c1ccccc1F | . | . | . | . | .
C/C(=N\Nc1nc(-c2ccccc2)cs1)c1cccs1 | 79 | . | . | . | .
COc1cc(C)c(Cc2cnc(N)nc2N)cc1OC | / | / | . | . | /
Cc1ccc(Nc2c(N)c(=O)oc3ccccc23)cc1 | 73 | 30 | . | . | .
O=C(NC(=S)NCCN1CCOCC1)c1ccccc1Cl | 58.3 | . | . | . | .
Cc1c(-c2ccc(/C=N/NC(=O)C(=O)Nc3ccccc3F)o2)cccc1[N+](=O)[O-] | / | / | ? | . | .
CCOC(=O)CSc1nnc(Cc2ccccc2)n1-c1ccc(C)cc1 | . | . | . | . | .
CCOC(=O)c1cnc(-n2nc(C)cc2C)nc1NNc1cc(-c2ccccc2)nc(C)n1 | 100 | . | . | . | .
COc1cc(Br)cc(C2C3=C(CCCC3=O)N(c3ccc(F)cc3)C3=C2C(=O)CCC3)c1O | 57.6 | . | . | . | .
COc1ccccc1CN1C(=O)CN(C2CCCCCC2)C(=O)C1c1ccc(F)cc1 (stereo not given) | . | . | . | . | .
CCCc1c(C)nn(C(=O)/C(C#N)=N/Nc2ccccc2[N+](=O)[O-])c1C | . | . | . | . | .
Cc1cc(C)c(C)c(S(=O)(=O)Nc2ccccc2C(=O)NCCCN2CCOCC2)c1C | 97 | . | . | . | .
O=C(CSCc1nc2ccccc2[nH]1)Nc1ccc(Oc2ccccc2)cc1 | 64 | . | . | . | .
CC(=O)N1CCCc2cc(S(=O)(=O)Nc3ccc(C)cc3C)ccc21 | . | . | . | . | .
CC(C)CNc1nc(S(=O)(=O)c2ccccc2)c(Cl)s1 | . | . | . | . | .
CSc1ccccc1NC(=O)CN(C)CC(=O)Nc1ccccc1F | . | . | . | . | .
SMILES | L major viab | MT stabilize HCS | HSV augment | b-catenin transl | Dynein cargo inh
CCn1c(NCc2ccc3c(c2)OCO3)nc2ccccc21 | 78 | . | . | . | .
Cc1cc(C)n(-c2nc(C)nc3sc4c(c23)CCC(C)C4)n1 (stereo not given) | . | . | . | / | .
CCN(CC)CCCn1c(C)cc2c(c1=O)C(c1cccc(Cl)c1)C(C#N)=C(N)O2 (stereo not given) | 67 | . | / | . | .
CC(C)(C)c1ccc(-c2csc(NC(=O)CN3C(=O)NC4(CCCCC4)C3=O)n2)cc1 | 99 | . | . | . | .
Cc1ccc(S(=O)(=O)Cc2nc3ccccc3c(=O)[nH]2)cc1 | . | . | . | / | .
COc1ccccc1N/N=C/c1ccc2c(c1)OCO2 | . | . | . | . | .
CO/N=C(/CNC(=O)c1cccc(Cl)c1)c1ccc(Cl)cc1 | . | . | / | . | .
CC(C)NC(=O)COc1cccc2ccccc12 | . | . | . | . | .
CC1=C(C(=O)Nc2ccc([N+](=O)[O-])cc2)C(c2cccc(C(F)(F)F)c2)NC(=S)N1c1ccccc1 (stereo not given) | . | . | . | . | .
COc1cc(OC)cc(-c2cc3nc4c(c(N5CCN(c6ncccn6)CC5)n3n2)CCCC4)c1 | 52 | . | . | . | .
Cc1cc2c3c(c1C)C1(C(=O)N3C(C)(C)CC2C)C(C#N)=C(N)Oc2n[nH]c(C)c21 (stereo not given) | . | . | . | / | .
CCN(Cc1ccccc1)C(c1cccs1)c1nnnn1C1CCCCC1 (stereo not given) | . | . | . | . | .
CCOc1ccc(-c2nn(-c3ccccc3)cc2/C=C(\C#N)S(=O)(=O)c2ccccc2)cc1C | 64 | . | . | . | .
COC(=O)c1c(C)oc2ccc(N(C(=O)c3ccncc3)S(=O)(=O)c3ccc(C)cc3C)cc12 | . | 14 | . | . | .
O=C(NCCCN1CCOCC1)c1cc(-c2ccc(Br)cc2)on1 | 94 | . | . | . | .
CN(CC(=O)Nc1cccc(S(=O)(=O)NC2=NCCCCC2)c1)Cc1ccc(C(C)(C)C)cc1 | . | . | . | . | .
C=CCn1c(NCc2ccc3c(c2)OCO3)nc2ccccc21 | 98 | . | . | . | .
C=CCNC(=O)/C(C#N)=C/c1ccc(SC)cc1 | . | . | . | . | .
CCOC(=O)c1cnc(-n2nc(C)cc2C)nc1NCc1ccccc1 | 90 | . | . | / | .
COc1ccc(C2C(C(=O)c3ccccc3)=C(C)Nc3nc4ccccc4n32)cc1OC (stereo not given) | . | . | / | . | .
Cc1sc2ncn(Cc3ccccc3F)c(=O)c2c1C | . | . | . | . | .
CN(C)c1ccc(N=Nc2ccccc2C(=O)OCC(=O)N2CCCCCC2)cc1 | . | . | . | . | .
O=C1CCCC2=C1C(c1ccc(O)c(Br)c1)C1=C(CCCC1=O)N2c1ccccc1 | . | . | . | . | .
O=Cc1cc2ccccc2nc1SCc1ccc(Cl)cc1 | 97.2 | 28.4 | . | . | .
Clc1ccccc1OCc1nnc(-c2ccccc2Br)o1 | . | . | . | . | .
O=C(N1CCN(c2ccccn2)CC1)N1c2ccccc2Sc2ccccc21 | . | 31 | / | . | .
O=S(=O)(N1CCOCC1)N1CCN(c2ccc(F)cc2)CC1 | . | . | . | / | .
COCCn1c(-c2ccc(-c3ccc([N+](=O)[O-])cc3Br)o2)nc2c1c(=O)[nH]c(=O)n2CC(C)C | 72.6 | . | . | . | .
CN(Cc1ccccc1)C(=O)c1nc2ccccn2c1CN1CCc2sccc2C1 | . | . | . | . | .
